In ChEMBL document CHEMBL2331168, “Anticonvulsant evaluation of aminoalkanol derivatives of 2- and 4-methylxanthone” (Bioorg Med Chem, 2013):
Active and inactive are the calls of the source.

Experiments:
[1] = test system: Mus musculus; experiment: Anticonvulsant activity in albino mouse assessed as protection against maximal electroshock-induced seizures at 300 mg/kg, ip after 0.5 hrs; format: functional, organism-based; set-up: dose 300 mg/kg
Outline: (§1)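 Male albino mice (Carworth Farms No. 1) were given the compound ip as a suspension in 0.5% methylcellulose at 3–300 mg/kg. MES testing was at 0.5 and 4 h, sometimes also at 0.25 and 1 h. Current was 60 Hz, 50 mA, 0.2 s via corneal electrodes, with saline eye drops. Protection meant no hindlimb tonic extension, scored as protected/tested.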

[2] = test system: Mus musculus; experiment: Neurotoxicity in albino mouse assessed as minimal motor impairment at 100 mg/kg, ip after 1 hr by rotorod test; format: toxicity, organism-based; set-up: dose 100 mg/kg, route intraperitoneal; details: in vivo
Outline: (§2)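 Male albino mice (Carworth Farms No. 1) were dosed ip with suspensions in 0.5% methylcellulose and put on a 1 in. knurled rod rotating at 6 rpm at set times after dosing. Neurotoxicity meant failure to stay on the rod for at least 1 min in each of three trials. Scored as impaired/tested.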

[3] = test system: Mus musculus; experiment: Anticonvulsant activity in albino mouse assessed as protection against maximal electroshock-induced seizures at 300 mg/kg, ip after 4 hrs; format: functional, organism-based; set-up: dose 300 mg/kg; outline: as §1
[4] = test system: Mus musculus; experiment: Anticonvulsant activity in albino mouse assessed as protection against subcutaneous pentetrazole-induced seizures at 100 mg/kg, ip after 4 hrs; format: functional, organism-based; set-up: dose 100 mg/kg
Outline: (§3)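 Male albino mice (Carworth Farms No. 1) received compound ip in 0.5% methylcellulose, then pentetrazole 85 mg/kg sc in 0.9% NaCl at 0.5 or 4 h. Mice were watched for at least 30 min. Protection meant no threshold seizure, defined as a single clonic spasm lasting at least 5 s. Scored as protected/tested.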

[5] = test system: Mus musculus; experiment: Anticonvulsant activity in albino mouse assessed as protection against subcutaneous pentetrazole-induced seizures at 30 mg/kg, ip after 0.5 hrs; format: functional, organism-based; set-up: dose 30 mg/kg; outline: as §3
[6] = test system: Mus musculus; experiment: Neurotoxicity in albino mouse assessed as minimal motor impairment at 100 mg/kg, ip after 0.25 hrs by rotorod test; format: toxicity, organism-based; set-up: dose 100 mg/kg, route intraperitoneal; details: in vivo; outline: as §2
[7] = test system: Mus musculus; experiment: Anticonvulsant activity in albino mouse assessed as protection against subcutaneous pentetrazole-induced seizures at 300 mg/kg, ip after 0.5 hrs; format: functional, organism-based; set-up: dose 300 mg/kg; outline: as §3
[8] = test system: Mus musculus; experiment: Anticonvulsant activity in albino mouse assessed as protection against maximal electroshock-induced seizures at 30 mg/kg, ip after 0.5 hrs; format: functional, organism-based; set-up: dose 30 mg/kg; outline: as §1
[9] = test system: Mus musculus; experiment: Neurotoxicity in albino mouse assessed as minimal motor impairment at 300 mg/kg, ip after 4 hrs by rotorod test; format: toxicity, organism-based; set-up: dose 300 mg/kg, route intraperitoneal; details: in vivo; outline: as §2
[10] = test system: Mus musculus; experiment: Anticonvulsant activity in albino mouse assessed as protection against maximal electroshock-induced seizures at 30 mg/kg, ip after 4 hrs; format: functional, organism-based; set-up: dose 30 mg/kg; outline: as §1
[11] = test system: Mus musculus; experiment: Anticonvulsant activity in albino mouse assessed as protection against maximal electroshock-induced seizures at 100 mg/kg, ip after 1 hr; format: functional, organism-based; set-up: dose 100 mg/kg; outline: as §1
[12] = test system: Mus musculus; experiment: Anticonvulsant activity in albino mouse assessed as protection against maximal electroshock-induced seizures at 100 mg/kg, ip after 4 hrs; format: functional, organism-based; set-up: dose 100 mg/kg; outline: as §1
[13] = test system: Mus musculus; experiment: Anticonvulsant activity in albino mouse assessed as protection against subcutaneous pentetrazole-induced seizures at 100 mg/kg, ip after 0.5 hrs; format: functional, organism-based; set-up: dose 100 mg/kg; outline: as §3
[14] = test system: Mus musculus; experiment: Anticonvulsant activity in albino mouse assessed as protection against maximal electroshock-induced seizures at 100 mg/kg, ip after 0.25 hrs; format: functional, organism-based; set-up: dose 100 mg/kg; outline: as §1
[15] = test system: Mus musculus; experiment: Neurotoxicity in albino mouse assessed as minimal motor impairment at 100 mg/kg, ip after 4 hrs by rotorod test; format: toxicity, organism-based; set-up: dose 100 mg/kg, route intraperitoneal; details: in vivo; outline: as §2
[16] = test system: Mus musculus; experiment: Anticonvulsant activity in albino mouse assessed as protection against maximal electroshock-induced seizures at 100 mg/kg, ip after 0.5 hrs; format: functional, organism-based; set-up: dose 100 mg/kg; outline: as §1
[17] = test system: Mus musculus; experiment: Neurotoxicity in albino mouse assessed as minimal motor impairment at 3 mg/kg, ip after 0.5 hrs by rotorod test; format: toxicity, organism-based; set-up: dose 3 mg/kg, route intraperitoneal; details: in vivo; outline: as §2
[18] = test system: Rattus norvegicus; experiment: Neurotoxicity in Sprague-Dawley rat assessed as minimal motor impairment at 30 mg/kg, po after 1 hr by rotorod test; details: in vivo
[19] = Neurotoxicity in ip dosed albino mouse assessed as minimal motor impairment after 0.25 hrs by rotorod test; format: toxicity, organism-based; details: in vivo
Outline: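 TD50, with 95% confidence intervals, was the ip dose causing neurotoxicity in 50% of male albino mice. Deficit was judged on the rotorod: a 1 in. knurled rod at 6 rpm, where failure to hold on for 1 min in each of three trials counted as deficit. Read at the stated time after dosing.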

[20] = test system: Rattus norvegicus; experiment: Neurotoxicity in Sprague-Dawley rat assessed as minimal motor impairment at 30 mg/kg, po after 0.5 hrs by rotorod test; details: in vivo
[21] = test system: Mus musculus; experiment: Anticonvulsant activity in albino mouse assessed as protection against subcutaneous pentetrazole-induced seizures at 300 mg/kg, ip after 4 hrs; format: functional, organism-based; set-up: dose 300 mg/kg; outline: as §3
[22] = test system: Mus musculus; experiment: Anticonvulsant activity in ip dosed albino mouse assessed as protection against subcutaneous pentetrazole-induced seizures after 1 hr; format: functional
[23] = test system: Mus musculus; experiment: Anticonvulsant activity in ip dosed albino mouse assessed as protection against maximal electroshock-induced seizures after 1 hr; format: functional
Outline: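 ED50, with 95% confidence intervals, was the ip dose protecting 50% of mice in the MES test. It was measured at the stated post-dose time in male albino mice given suspensions in 0.5% methylcellulose. MES used 60 Hz, 50 mA, 0.2 s corneal stimulation, and the endpoint was abolition of hindlimb tonic extension.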

[24] = organism: Mus musculus; experiment: Protective index, ratio TD50 for albino mouse to ED50 for albino mouse by maximal electroshock-induced seizure test after 1 hr; format: functional
Outline: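 Protective index was calculated as mouse ip TD50 (rotorod) divided by mouse ip MES ED50, both obtained by quantitative dose-response testing at the stated post-dose time.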

[25] = test system: Rattus norvegicus; experiment: Neurotoxicity in Sprague-Dawley rat assessed as minimal motor impairment at 30 mg/kg, po after 0.25 hrs by rotorod test; details: in vivo
[26] = test system: Rattus norvegicus; experiment: Neurotoxicity in Sprague-Dawley rat assessed as minimal motor impairment at 30 mg/kg, po after 4 hrs by rotorod test; details: in vivo
[27] = test system: Mus musculus; experiment: Anticonvulsant activity in albino mouse assessed as protection against maximal electroshock-induced seizures at 3 mg/kg, ip after 0.5 hrs; format: functional, organism-based; set-up: dose 3 mg/kg; outline: as §1
[28] = test system: Mus musculus; experiment: Neurotoxicity in albino mouse assessed as minimal motor impairment at 30 mg/kg, ip after 4 hrs by rotorod test; format: toxicity, organism-based; set-up: dose 30 mg/kg, route intraperitoneal; details: in vivo; outline: as §2
[29] = test system: Mus musculus; experiment: Neurotoxicity in albino mouse assessed as minimal motor impairment at 10 mg/kg, ip after 0.5 hrs by rotorod test; format: toxicity, organism-based; set-up: dose 10 mg/kg, route intraperitoneal; details: in vivo; outline: as §2
[30] = test system: Mus musculus; experiment: Anticonvulsant activity in albino mouse assessed as protection against subcutaneous pentetrazole-induced seizures at 30 mg/kg, ip after 4 hrs; format: functional, organism-based; set-up: dose 30 mg/kg; outline: as §3
[31] = test system: Mus musculus; experiment: Neurotoxicity in albino mouse assessed as minimal motor impairment at 30 mg/kg, ip after 0.5 hrs by rotorod test; format: toxicity, organism-based; set-up: dose 30 mg/kg, route intraperitoneal; details: in vivo; outline: as §2
[32] = test system: Rattus norvegicus; experiment: Neurotoxicity in Sprague-Dawley rat assessed as minimal motor impairment at 30 mg/kg, po after 2 hrs by rotorod test; details: in vivo

Compound | Activity [1] | Activity [3] | Activity [4] | Activity [5] | Activity [7] | Activity [8] | Activity [9] | Activity [10] | Activity [12] | Activity [13] | Activity [15] | Activity [16] | also measured
COc1ccc2c(=O)c3cccc(CN(C)C(C)CO)c3oc2c1 (racemic) | Active | Active | inactive | inactive | inactive | inactive | Non-toxic | inactive | inactive | inactive | Non-toxic | inactive | Activity [2]: Non-toxic; Activity [6]: Non-toxic; Activity [11]: inactive; Activity [14]: inactive
CC[C@@H](CO)NCc1ccc2oc3cc(OC)ccc3c(=O)c2c1 | Active | Active | inactive | inactive | inactive | Active | Toxic | inactive | Active | inactive | Non-toxic | Active | Activity [17]: Non-toxic; Activity [18]: Non-toxic; TD50 at 0.25 h [19]: > 400 mg/kg; Activity [20]: Non-toxic; Activity [21]: inactive; ED50 [22]: > 200 mg/kg; ED50 [23]: 47.6 mg/kg; Ratio TD50/ED50 [24]: >8.41; Activity [25]: Non-toxic; Activity [26]: Non-toxic; Activity [27]: inactive; Activity [28]: Non-toxic; Activity [29]: Non-toxic; Activity [30]: inactive; Activity [31]: Non-toxic; Activity [32]: Non-toxic
